Laboratory results: ChEMBL document CHEMBL1681731, “Synthesis, in vitro anti-inflammatory and cytotoxic evaluation, and mechanism of action studies of 1-benzoyl-β-carboline and 1-benzoyl-3-carboxy-β-carboline derivatives” (Bioorg Med Chem, 2011)

How the values were obtained:
[1] = Therapeutic index, ratio of CC50 for mouse […] cells to EC50 for inhibition of lipopolysaccharide/interferon-gamma induced nitric oxide production in mouse […] cells; type: cell-based; settings: read-out: TI
RAW264.7 [2] = test: Antiinflammatory activity against mouse RAW264.7 cells assessed as reduction of lipopolysaccharide/interferon-gamma induced PGE2 production at 3 uM after 18 hrs; type: functional; settings: RAW264.7, 18 h
Outline: (§1)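 RAW 264.7 macrophages (passages 9–20) stimulated with LPS/IFN-γ; compound tested at 1, 3 and 10 µM. Supernatant PGE2 measured by competitive EIA: anti-PGE2 antibody plus peroxidase-PGE2 tracer, 1 h RT; TMB/H2O2 30 min; H2SO4 stop; A450. Results given as % inhibition.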

[3] = Cytotoxicity activity against human KBVIN cells assessed as growth inhibition at 10 ug/ml after 72 hrs sulforhodamine B assay; type: functional
Outline: (§2)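 Cells kept in RPMI-1640/10% FBS with antibiotics at 37 °C, 5% CO2. Trypsinized cells seeded and given compound from DMSO-diluted stock. Incubated 72 h, then fixed with 10% TCA. Stained 10 min with 0.4% sulforhodamine B in 1% HOAc, washed, dye dissolved in 10 mM Trizma. A515 read; growth relative to net protein increase of controls.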

[4] = Cytotoxicity against mouse […] cells by MTT assay; type: functional
Outline: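 Viability of RAW 264.7 cells taken as mitochondrial reduction of MTT to formazan. Formazan read at OD550.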

RAW264.7 [5] = test: Antiinflammatory activity against mouse RAW264.7 cells assessed as reduction of lipopolysaccharide/interferon-gamma induced PGE2 production at 10 uM after 18 hrs; type: functional; settings: RAW264.7, 18 h; outline: as §1
[6] = Antiinflammatory activity against mouse […] cells assessed as inhibition of lipopolysaccharide/interferon-gamma induced nitric oxide production; type: functional, cell-based
Outline: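 RAW 264.7 cells in DMEM/10% FCS, passages 9–20. Nitrite induced by LPS (1 µg/mL) plus IFN-γ (50 U/mL) for 18 h with or without compound. Griess reagent (1% sulfanilamide, 0.1% naphthylenediamine in 5% H3PO4) read at OD550. EC50 calculated.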

A549 = test: Cytotoxicity activity against human A549 cells assessed as growth inhibition at 10 ug/ml after 72 hrs sulforhodamine B assay; type: functional; settings: A549, 72 h; outline: as §2
RAW264.7 [7] = test: Antiinflammatory activity against mouse RAW264.7 cells assessed as reduction of lipopolysaccharide/interferon-gamma induced PGE2 production at 1 uM by EIA; type: functional; outline: as §1
[8] = Antiinflammatory activity against human neutrophil assessed as inhibition of N-formyl-l-methionyl phenylalanine/cytochalasin B-induced superoxide anion generation by spectrophotometry; type: functional, cell-based
Outline: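 Ferricytochrome c (0.5 mg/mL) reduction, SOD-inhibitable, with 1 mM Ca2+. Neutrophils (6 × 10^5 cells/mL) equilibrated 2 min at 37 °C, then drug or 0.1% DMSO for 5 min. Cytochalasin B 1 µg/mL preincubation, then 100 nM FMLP for 3 min. A550 monitored continuously with stirring. IC50 computed; mean ± SEM, n = 3.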

DU-145 = test: Cytotoxicity activity against human DU145 cells assessed as growth inhibition at 10 ug/ml after 72 hrs sulforhodamine B assay; type: functional; settings: DU-145, 72 h; outline: as §2
KB = test: Cytotoxicity activity against human KB cells assessed as growth inhibition at 10 ug/ml after 72 hrs sulforhodamine B assay; type: functional; outline: as §2
[9] = Antiinflammatory activity against human neutrophil assessed as inhibition of N-formyl-l-methionyl phenylalanine/cytochalasin B-induced elastase release; type: functional, cell-based
Outline: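 Neutrophils (6 × 10^5/mL) supplemented with 100 µM MeO-Suc-Ala-Ala-Pro-Val-p-nitroanilide, equilibrated 2 min at 37 °C, then given drug or 0.1% DMSO vehicle for 5 min. Activated with 100 nM FMLP plus 0.5 µg/mL cytochalasin B. Absorbance at 405 nm followed continuously. Release expressed as percent of drug-free activated control. IC50 computed; mean ± SEM, n = 3.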

SMILES | selectivity ratio [1] | inhibition at 3 µM (RAW264.7 [2]) | GI50 [3] | CC50 [4] | inhibition at 10 µM (RAW264.7 [5]) | EC50 ([6]; Mus musculus, read-out: EC50) | GI50 (A549) | inhibition at 1 µM (RAW264.7 [7]) | IC50 [8] | GI50 (DU-145) | GI50 (KB) | IC50 [9] | EC50 [6]
Cc1ccc(C(=O)c2nccc3c2[nH]c2ccccc23)cc1 | 42 | 99% | > 40 µM | 52.8 µM | 100% | 1.26 µM | > 40 µM | 25% | > 30 µM | > 40 µM | > 40 µM | > 30 µM | –
COc1ccc2c(c1)c(CC(=O)O)c(C)n2C(=O)c1ccc(Cl)cc1 [INDOMETHACIN] | – | – | – | – | – | – | – | – | 38.3 µM | – | – | 32 µM | –
CC(O)c1nccc2c1[nH]c1ccccc12 (stereo not drawn) | – | 0% | > 40 µM | 0.28 µM | 0% | – | > 40 µM | 0% | 9.4 µM | > 40 µM | > 40 µM | > 30 µM | Not Active
O=C(c1ccc(Br)cc1)c1nccc2c1[nH]c1ccccc12 | 492 | 100% | > 40 µM | 149 µM | – | 0.3 µM | > 40 µM | 98% | > 30 µM | > 40 µM | > 40 µM | > 30 µM | –
COC(=O)c1cc2c([nH]c3ccccc32)c(C(=O)c2ccc(OC)cc2)n1 | 4 | 100% | > 40 µM | 1.95 µM | – | 0.51 µM | > 40 µM | 98% | > 30 µM | > 40 µM | > 40 µM | > 30 µM | –
O=C(c1cccc([N+](=O)[O-])c1)c1nccc2c1[nH]c1ccccc12 | 20 | 95% | > 40 µM | 21.6 µM | 96% | 1.06 µM | > 40 µM | 0% | 16.6 µM | > 40 µM | > 40 µM | – | –
O=c1cc(N2CCOCC2)oc2c(-c3ccccc3)cccc12 [LY-294002] | – | – | – | – | – | – | – | – | 1.12 µM | – | – | 1.92 µM | –
OC(c1ccc(Br)cc1)c1nccc2c1[nH]c1ccccc12 (stereo not drawn) | 95 | 21% | 14.5 µM | 70.1 µM | 34% | 0.74 µM | 19 µM | 0% | 8.84 µM | 13.3 µM | 15.9 µM | 14.2 µM | –
CC(=O)c1nc(C(N)=O)cc2c1[nH]c1ccccc12 [STELLARINES A] | 21 | 90% | > 40 µM | 19.8 µM | 90% | 0.92 µM | > 40 µM | 0% | 14.5 µM | > 40 µM | > 40 µM | 5.82 µM | –
COc1ccc(C(O)c2nccc3c2[nH]c2ccccc23)cc1 (stereo not drawn) | 764 | 0% | – | 1590 µM | 19% | 2.08 µM | – | 0% | – | – | – | – | –
OC(c1ccccc1)c1nccc2c1[nH]c1ccccc12 (stereo not drawn) | 186 | 0% | 22.6 µM | 57.4 µM | 0% | 0.31 µM | > 40 µM | 0% | 7.88 µM | > 40 µM | > 40 µM | > 30 µM | –
CC(=O)O[C@H]1C(=O)[C@@]2(C)[C@H]([C@H](OC(=O)c3ccccc3)[C@]3(O)C[C@H](OC(=O)[C@H](O)[C@@H](NC(=O)c4ccccc4)c4ccccc4)C(C)=C1C3(C)C)[C@]1(OC(C)=O)CO[C@@H]1C[C@@H]2O [PACLITAXEL] | – | – | > 1 µM | – | – | – | 0.00558 µM | – | – | 0.00555 µM | 0.00487 µM | – | –
O=C(c1ccccc1)c1nccc2c1[nH]c1ccccc12 | 49 | 39% | > 40 µM | 131 µM | 82% | 2.67 µM | > 40 µM | 0% | > 30 µM | > 40 µM | > 40 µM | > 30 µM | –
Cc1ccccc1C(=O)c1nccc2c1[nH]c1ccccc12 | > 2000 | 44% | > 40 µM | – | 82% | 2.12 µM | > 40 µM | 0% | > 30 µM | > 40 µM | > 40 µM | > 30 µM | –
O=C(c1cccc(Br)c1)c1nccc2c1[nH]c1ccccc12 | 44 | 98% | > 40 µM | 51.4 µM | – | 1.16 µM | > 40 µM | 97% | > 30 µM | > 40 µM | > 40 µM | > 30 µM | –
O=C(c1ccccc1Br)c1nccc2c1[nH]c1ccccc12 | 8 | 37% | > 40 µM | 53.8 µM | 89% | 6.97 µM | > 40 µM | 0% | > 30 µM | > 40 µM | > 40 µM | > 30 µM | –
N=C(N)NN [PIMAGEDINE] | 16 | 21% | – | 358 µM | 42% | 22.6 µM | – | 8% | – | – | – | – | –
